Data: ChEMBL document CHEMBL1156517, “Targeting thyroid hormone receptor-beta agonists to the liver reduces cholesterol and triglycerides and improves the therapeutic index” (Proc Natl Acad Sci U S A, 2007)
The source made the active and inactive calls. The calls are words filed in the database; no cut-off is given here.

Key:
[1] = system: Rattus norvegicus; test: Toxicity in Sprague-Dawley rat assessed as suppression of thyroid hormone axis measured by decrease in free 3,5,3',5'-triiodo-L-thyronine level at 1 mg/kg, po after 7 weeks; format: organism-based; parameters: dose 1 mg/kg, route oral; conditions: in vivo, 1176 h
Outline: (§1)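 Male SD rats (n = 5–6 per group; baseline group n = 8) given vehicle (0.5% CMC/1% Lutrol F68) or drug orally once daily. One group per cohort weighed and killed by decapitation without anesthesia after 1, 2, 4 and 7 weeks. Trunk-blood serum assayed for total/free T3 and T4; TSH by [125I] radioimmunoassay with magnetic separation. Pituitary TSHβ mRNA also measured.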

[2] = system: Rattus norvegicus; test: Toxicity in Sprague-Dawley rat assessed as suppression of thyroid hormone axis measured by decrease in serum TSH level at 1 mg/kg, po after 7 weeks; format: organism-based; parameters: dose 1 mg/kg, route oral; conditions: in vivo, 1176 h; outline: as §1
[3] = system: Rattus norvegicus; test: Toxicity in Sprague-Dawley rat assessed as suppression of thyroid hormone axis measured by decrease in TSH-beta mRNA level at 1 mg/kg, po after 7 weeks; format: organism-based; parameters: dose 1 mg/kg, route oral; conditions: in vivo, 1176 h; outline: as §1
[4] = system: Mus musculus; test: Decrease in cholesterol level in wild-type C57BL/6 mouse at 5 mg/kg/day once daily for 7 days; format: functional, organism-based
[5] = system: Mus musculus; test: Decrease in liver triglyceride level in po dosed diet-induced obese C57BL/6 mouse after 14 days; format: functional; parameters: scale not given: the % may be the effect or the level left
Outline: (§2)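 DIO mice were male C57BL/6 fed a 60%-fat (by kcal) diet from about 4 weeks of age for about 170 days. They were grouped (n = 8) to match cholesterol and body weight. Dosing was oral, once daily for 2 weeks, in 0.5% CMC/1% Lutrol F68. At kill, blood was taken by cardiac puncture for plasma TGs. The liver was removed and weighed, and hepatic TGs were measured.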

[6] = system: Mus musculus; test: Decrease in cholesterol level in LDLR deficient C57BL/6 mouse at 0.5 mg/kg/day once daily for 7 days; format: functional, organism-based
[7] = system: Mus musculus; test: Decrease in cholesterol level in LDLR deficient C57BL/6 mouse at 5 mg/kg/day once daily for 7 days; format: functional, organism-based
[8] = system: Mus musculus; test: Decrease in liver weight in po dosed diet-induced obese C57BL/6 mouse after 14 days; format: functional; parameters: scale not given: the % may be the effect or the level left; outline: as §2
[9] = system: Mus musculus; test: Decrease in body weight in diet-induced obese C57BL/6 mouse at 0.03 mg/kg, po; format: functional; parameters: scale not given: the % may be the effect or the level left
[10] = system: Mus musculus; test: Decrease in cholesterol level in wild-type C57BL/6 mouse at 0.5 mg/kg/day once daily for 7 days; format: functional, organism-based
[11] = system: Mus musculus; test: Reduction in plasma cholesterol level in po dosed diet-induced obese C57BL/6 mouse after 2 weeks; format: functional; parameters: scale not given: the % may be the effect or the level left
Outline: (§3)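 Male C57BL/6 mice, about 4 weeks old, fed a high-fat diet (60% kcal fat) for about 170 days. Assigned to groups (n = 8) matched for cholesterol and body weight. Dosed orally once daily in 0.5% CMC/1% Lutrol F68 for 2 weeks. Baseline blood taken by tail nick. At end, cardiac-puncture blood used for cholesterol, TGs, glucose and thyroid hormones; liver weighed and hepatic TGs measured.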

[12] = system: Rattus norvegicus; test: Toxic cardiac effect on Sprague-Dawley rat assessed as increase in heart rate at >= 1 mg/kg/day, po for 7 days; format: toxicity, organism-based; parameters: route oral; conditions: in vivo, 168 h
Outline: (§4)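 Male SD rats (n = 6 per group) dosed daily by oral gavage for 7 days; vehicle group included. On day 7, rats anesthetized with isoflurane; catheter-tip transducer inserted into left ventricle via right carotid artery. LV pressure, LV dP/dt and heart rate (lead I ECG) recorded digitally. Systolic/diastolic aortic pressure taken by retracting catheter into proximal aorta.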

[13] = system: Rattus norvegicus; test: Toxic cardiac effect on Sprague-Dawley rat assessed as increase in first derivative of left ventricular pressure at >= 1 mg/kg/day, po for 7 days; format: toxicity, organism-based, Heart left ventricle; parameters: route oral; conditions: in vivo, 168 h; outline: as §4
[14] = system: Rattus norvegicus; test: Toxic cardiac effect on Sprague-Dawley rat assessed as increase in systolic aortic pressure at >= 1 mg/kg/day, po for 7 days; format: toxicity, organism-based; parameters: route oral; conditions: in vivo, 168 h; outline: as §4
[15] = system: Rattus norvegicus; test: Toxic cardiac effect in Sprague-Dawley rat assessed as increase in heart rate at 1 mg/kg/day, po; format: toxicity, organism-based; parameters: route oral; conditions: in vivo; outline: as §4
[16] = system: Rattus norvegicus; test: Toxic cardiac effect in Sprague-Dawley rat assessed as increase in first derivative of left ventricular pressure at 1 mg/kg/day, po; format: toxicity, organism-based, Heart left ventricle; parameters: route oral; conditions: in vivo; outline: as §4
[17] = system: Rattus norvegicus; test: Toxic cardiac effect in Sprague-Dawley rat assessed as increase in heart weight at 1 mg/kg/day, po; format: toxicity, organism-based; parameters: route oral; conditions: in vivo
[18] = system: Rattus norvegicus; test: Toxic cardiac effect on Sprague-Dawley rat assessed as decrease in body weight gain at 1 mg/kg/day, po; format: toxicity, organism-based; parameters: route oral; scale not given: the % may be the effect or the level left; conditions: in vivo
[19] = system: Rattus norvegicus; test: Toxicity in Sprague-Dawley rat assessed as suppression of thyroid hormone axis measured by decrease in total 3,5,3',5'-tetraiodo-L-thyronine level at 0.1 mg/kg, po after 7 weeks; format: organism-based; parameters: dose 0.1 mg/kg, route oral; conditions: in vivo, 1176 h
[20] = system: Rattus norvegicus; test: Toxicity in Sprague-Dawley rat assessed as suppression of thyroid hormone axis measured by decrease in free 3,5,3',5'-tetraiodo-L-thyronine level at 0.1 mg/kg, po after 7 weeks; format: organism-based; parameters: dose 0.1 mg/kg, route oral; conditions: in vivo, 1176 h; outline: as §1
[21] = system: Rattus norvegicus; test: Toxicity in Sprague-Dawley rat assessed as suppression of thyroid hormone axis measured by decrease in total […]-L-thyronine level at 0.1 mg/kg, po after 7 weeks; format: organism-based; parameters: dose 0.1 mg/kg, route oral; conditions: in vivo, 1176 h
[22] = system: Rattus norvegicus; test: Toxicity in Sprague-Dawley rat assessed as suppression of thyroid hormone axis measured by decrease in free 3,5,3',5'-triiodo-L-thyronine level at 0.1 mg/kg, po after 7 weeks; format: organism-based; parameters: dose 0.1 mg/kg, route oral; conditions: in vivo, 1176 h; outline: as §1
[23] = system: Rattus norvegicus; test: Toxicity in Sprague-Dawley rat assessed as suppression of thyroid hormone axis measured by decrease in serum TSH level at 0.1 mg/kg, po after 7 weeks; format: organism-based; parameters: dose 0.1 mg/kg, route oral; conditions: in vivo, 1176 h; outline: as §1
[24] = system: Rattus norvegicus; test: Toxicity in Sprague-Dawley rat assessed as suppression of thyroid hormone axis measured by decrease in TSH-beta mRNA level at 0.1 mg/kg, po after 7 weeks; format: organism-based; parameters: dose 0.1 mg/kg, route oral; conditions: in vivo, 1176 h; outline: as §1
[25] = system: Rattus norvegicus; test: Toxicity in Sprague-Dawley rat assessed as suppression of thyroid hormone axis measured by decrease in total 3,5,3',5'-tetraiodo-L-thyronine level at 1 mg/kg, po after 7 weeks; format: organism-based; parameters: dose 1 mg/kg, route oral; conditions: in vivo, 1176 h
[26] = system: Rattus norvegicus; test: Toxicity in Sprague-Dawley rat assessed as suppression of thyroid hormone axis measured by decrease in free 3,5,3',5'-tetraiodo-L-thyronine level at 1 mg/kg, po after 7 weeks; format: organism-based; parameters: dose 1 mg/kg, route oral; conditions: in vivo, 1176 h; outline: as §1
[27] = system: Rattus norvegicus; test: Toxicity in Sprague-Dawley rat assessed as suppression of thyroid hormone axis measured by assessed as decrease in total […]-L-thyronine level at 1 mg/kg, po after 7 weeks; format: organism-based; parameters: dose 1 mg/kg, route oral; conditions: in vivo, 1176 h; outline: as §1
[28] = system: Mus musculus; test: Effect on hepatic LDLR mRNA level in LDLR deficient C57BL/6 mouse at 0.5 mg/kg/day once daily for 7 days; format: functional
[29] = system: Mus musculus; test: Effect on hepatic LDLR mRNA level in wild-type C57BL/6 mouse at 0.5 mg/kg/day once daily for 7 days; format: functional
[30] = system: Mus musculus; test: Reduction in total 3,5,3',5'-tetraiodo-L-thyronine level in po dosed diet-induced obese C57BL/6 mouse; format: functional, organism-based; outline: as §3
[31] = system: Mus musculus; test: Reduction in total […]-L-thyronine level in po dosed diet-induced obese C57BL/6 mouse; format: functional, organism-based; outline: as §3
[32] = system: Mus musculus; test: Reduction in blood glucose level in po dosed diet-induced obese C57BL/6 mouse; format: functional, organism-based; outline: as §3
[33] = system: Mus musculus; test: Increase in heart weight in po dosed diet-induced obese C57BL/6 mouse; format: functional, organism-based
[34] = species: Rattus norvegicus; test: Reduction in plasma cholesterol level in cholesterol fed Sprague-Dawley rat; format: functional
[35] = system: Rattus norvegicus; test: Effect on malic enzyme mRNA expression in po dosed Sprague-Dawley rat liver; format: functional, organism-based; conditions: TDE = time-dependent effect
Outline: (§5)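 Killed 3, 8 and 24 h post-dose under 2.5% isoflurane. Pituitary and thyroid snap-frozen; liver, heart, soleus, spleen and kidney freeze-clamped. mRNA by quantitative real-time PCR, expressed as fold-change vs vehicle.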

[36] = system: Rattus norvegicus; test: Effect on SREBP-1c mRNA expression in po dosed Sprague-Dawley rat liver; format: functional, organism-based; conditions: TDE = time-dependent effect
[37] = system: Rattus norvegicus; test: Effect on LDLR mRNA expression in po dosed Sprague-Dawley rat liver; format: functional, organism-based; conditions: TDE = time-dependent effect
[38] = system: Rattus norvegicus; test: Effect on type 1 iodothyronine deiodinase mRNA expression in po dosed Sprague-Dawley rat liver; format: functional, organism-based; conditions: TDE = time-dependent effect; outline: as §5

SMILES: CC(C)c1cc(Oc2c(Cl)cc(CC(=O)O)cc2Cl)ccc1O
- Activity [1]: Active
- Activity [2]: Active
- Activity [3]: Active
- Activity [4]: Active
- Activity [5]: 33%
- Activity [6]: inactive
- Activity [7]: inactive
- Activity [8]: 33%
- Activity [9]: 3%
- Activity [10]: Active
- Activity [11]: 67%
- Activity [12]: Active
- Activity [13]: Active
- Activity [14]: Active
- Activity [15]: Active
- Activity [16]: Active
- Activity [17]: Active
- Activity [18]: 61%
- Activity [19]: Active
- Activity [20]: Active
- Activity [21]: Active
- Activity [22]: Active
- Activity [23]: Active
- Activity [24]: Active
- Activity [25]: Active
- Activity [26]: Active
- Activity [27]: Active
- Activity [28]: -10.6%
- Activity [29]: -55.8%
- Activity [30]: Active
- Activity [31]: Active
- Activity [32]: Active
- Activity [33]: Active
- ED50 [34]: 0.05 mg/kg
- Activity [35]: tde
- Activity [36]: tde
- Activity [37]: tde
- Activity [38]: tde
